The results in this text go back to the RNAGym collection of RNA variant scans (doi:10.1126/science.aae0568).

Variants at the floor of the assay were thinned out.

B1: tRNA (parent)
chain: GUUCCGUUGGCGUAAUGGUAACGCGUCUCCCUCCUAAGGAGAAGACUGCGGGUUCGAGUCCCGUACGGAACG

The data set covers variants of B1. Put plainly: yeast fitness relative to wild type (ratio to wild type); higher = fitter; tRNA-Arg(CCU), competitive growth, 37 C, YPD. A digest of the protocol: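 Variants of the tRNA-Arg(CCU) gene, chemically synthesised with a 3% per-site mutation rate at 69 sites, were placed at the native genomic locus in Saccharomyces cerevisiae. The pooled strains were competed in YPD at 37°C for 24 hours in six parallel replicates. Gene amplicons from the start population and from each end population were read by 100-nucleotide paired-end sequencing. Darwinian fitness relative to wild type came from changes in genotype frequencies; genotypes needed ≥ 100 starting reads, and estimates < 0.5 were set to 0.5.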
Consider GUUCCGUUGGCGUAAUGGUAACGCGUCUCCCUCCUUAGGCGAAGACUGCGGGUUCGAGUCCUGUCCGGAACG [A36U A40C C62U A65C], for which the yeast fitness is no more than 0.5.
On to GUUCCGUUGGAGUAAUGGUAACGCGUCUCCCUCCUAAGGAGAAGACUGGGGGUUCGAGUCCCGUACGGAACG [C11A C49G], for which the yeast fitness turned out to be 0.782.
For GUACCGUUGGCGUAAUGAUAAUGCGUCUCCCUCCUAAGGAGAAGACUGCGGGUUCGAGUCCCGCACGGAGCG [U3A G18A C22U U64C A70G] the value was no more than 0.5.
The result for GUUCCGUUGGAGUAGUGGUAACGCGUCUCCAUCCUAAGGAGAAGACUGCGGGUUCGAGUACCGUACGGAACG [C11A A15G C31A C60A] reads no more than 0.5.
In the case of GUUCCGCUGGCGUAAUGGUAACGCGUCUCACUCCUAAGGAGAAGACUGCGGGUUCGAGUCCCGUACGGAACG [U7C C30A], the yeast fitness stood at 0.794.
For the variant GUUCCGUUGGCGUAAUGGUAACGCGUCUCCCUCCUAAGGAGAAGACUGCGGGUUCGGAUACCGUAUGGAACG [A57G G58A C60A C66U], the yeast fitness amounted to 0.595.
For GUUCCGUUGGCGUAAUGGUACCGCGUCUCCCACAUAAAGAGAAGUCUGCGGGUUCGAGUCCCGUACGGAACG [A21C U32A C34A G38A A45U], the yeast fitness was no more than 0.5.
As to GUUCCGUUGGCGUAAUGGUAACGCGUCUGCCUCCUAAGGAGAAGACUCUGGGUUCGAGUCACGUACGGAACG [C29G G48C C49U C61A], the yeast fitness was no more than 0.5.
As to GUUCCGUUGGCGUAAUGGUAAUGCGUCUUCCUCCUAUGGAGAAGACUGCGGGUUCGAGUCCCGUACGGAACG [C22U C29U A37U], the yeast fitness is no more than 0.5.
The result for GUUCCAUUGGCGUAAUGGGAACGCGUCUCCCUCCUAAGGAGAAGACUGCGGGCUCGAGUCCCGUACGGAACG [G6A U19G U53C] reads no more than 0.5.
For GUUCCGUUCGCGUAAUGGAAGCGCGUCUCCCUCCUAAGGAGACGACUGCGGGUUCGAGUCCCGUGCAGAACG [G9C U19A A21G A43C A65G G67A], the yeast fitness was no more than 0.5.
As for GUUCCGUUGGCAUAAUGGUAACGCGUCUACCUCCUAAGGAGAAGACUGCGGGUUCGAGUCCCGUACCGAACG [G12A C29A G67C], the yeast fitness is no more than 0.5.
As to GUUCUGUUGGCGUCAUGGUAACGCGUCUCCCUCCUAAGGAGGAGACUGCGGGUUCGAGUCCCGUCCGGAACG [C5U A14C A42G A65C], the yeast fitness was no more than 0.5.
Consider GUUCCGUUGGCGUACUGGUAACGUGUCAGCCUCCUAAGGAGAAGACUGCGGAUUCGAGUCCCGUACGGAACG [A15C C24U U28A C29G G52A], for which the yeast fitness amounted to 0.501.
For GUUCCGUUGGCGUAAUGGUAACGCGUAUCCAUCCUAAGGAGAAGACUGCGGGUUCGAGUCCCGUACGGUACG [C27A C31A A69U], the yeast fitness amounted to 0.567.
Regarding GUUCCGUUGGCGUAAAGGUAACGCGUCUCCCUCCUAAGGAGAAGACCGCGGGUUCGAGUCCCGUACGGUACG [U16A U47C A69U], the yeast fitness is 0.91.
For the variant GUUGCGUUGGCGUAAUAGUAACGCGUCUCCCUCCUAAGGAGAAGACUGCGGGUUCGAGUCCCGUACGGAGCG [C4G G17A A70G], the yeast fitness worked out at 0.567.
Consider GUUACGUUGGCGUAAUGGUAACGCGUCACACUCCUAAGGAGAAGACUGGGGGUUCGAGUCCCGUACGGACCG [C4A U28A C30A C49G A70C], for which the yeast fitness was no more than 0.5.
The result for GUUCCGUUGGCAUAAAGGUAACGCGUCUCCCUCCUAAGGGGAAGACUGCGGGUUCGCGUACUGUACGGAACG [G12A U16A A40G A57C C60A C62U] reads 0.69; that for GUUCCGUUGGCGUUAAGGUAACGCGUGUCCCUCCUAAGGUGAAGACUGCGGGUUCGAGUCCCGUACGGAACG [A14U U16A C27G A40U], no more than 0.5.
GUUCCGUUGGCGUAAUGGUACCGCGUCUCCCUCCUAAGGAGAAGCCUGUGGGUUCGAGUCCCGUACAGAACG [A21C A45C C49U G67A]: the yeast fitness is no more than 0.5.
For the variant GUUCCGUUGGCGUAAUGGUAACGCGUCUCCCUCCUAAGGAGAAGACUGCAGUUUCGAGUCCCGUACCGAACG [G50A G52U G67C], the yeast fitness is no more than 0.5.
Take GUUCCGUUGGCGUAACGGAAACGCGUCUCCCUCCUAAGGAGAAGACUGCGGGUUCGAGUCCCGUACGGAACG [U16C U19A]: the yeast fitness is 1.16.
Take GUUCCGUCGGCGUAAUGGUAACGCGUCUUCCUCCUAAGGAGAAGACUGCGGGUUCCAGUCCCGUACGGAACG [U8C C29U G56C]: the yeast fitness turned out to be 0.538.
The result for GUUCCGUGGGCGUAAUGGUAACGCGUCUCCCUCCUAAGGAGAAGAGUGCGGGUUCGUGUCCCGUACGGAACG [U8G C46G A57U] reads no more than 0.5.
As to GUUUCGUUGGCGUAAUGGUAACGCGUCUCCCUCCUAAGGAGAAGACUGCGGGUUCGGGUCUCGUACGGAACG [C4U A57G C61U], the yeast fitness was found to be 0.675.
For GCUCCGUUGGCGUAAUGGUAACGCGUCACCCUCCUAAGGAGAAGACUGCGGGUUCAAGUCCCGUACGGAACG [U2C U28A G56A] the value was no more than 0.5; for GUUCCGUUCGCGUAAUGGUAACGCGUCUCCCUCCUAAGGAGAAGAUUGCGGGUUCGAGUCCCGUACGGAACG [G9C C46U], 0.896.
Regarding GUUCCGUUGGCGUAAUGGUAACGCGUCUCAGUCCUAAGGAGAAGACUGAGGGUUCGAGUUCCGUACAGAACG [C30A C31G C49A C60U G67A], the yeast fitness came to 0.526.
Consider GUUCCGUUGGCGUUAUGGUAACGCGUCUCCCUCCUAAGGAGAAGACUGCGGGUUCGAGUCCCGUACCGAACG [A14U G67C], for which the yeast fitness was determined as 0.729.
Consider GUUCCGUUGGUGUAAUGGUAACGCGUCUCCCUCAUAAGGAGAAGAUUGCGGGUUCGAGUCCCGUACGGAACG [C11U C34A C46U], for which the yeast fitness was no more than 0.5.
For GUUUUGUUGGCGUAAUGGUAACGCGUCUCCCUCCUUAGGAGAAGACUGCGGGUUCGAGUCCCGUACGGAACG [C4U C5U A36U] the value was 0.625.
With GUUCCGUUGCCGUAAUGGUGACGUGUCUCCCUCCUAACGAGAAGACUGCGGGUUCGAGUCCCGUACGGAACG [G10C A20G C24U G38C], the yeast fitness was 0.561.
On to GUUCCGUUGGCGUAAUGGUAACGCGUCUUCCUCCUAGGGAGAAGACUGCGGGUUCGAGUCCCGUUCGGAACG [C29U A37G A65U], for which the yeast fitness is no more than 0.5.
For the variant GUUCCCUUGGCGUAAUGGUAACGCGUCUCUCUCCUAAGGAGAAGAAUGCGGGUUCGAGUCCCGUACCGAACG [G6C C30U C46A G67C], the yeast fitness is no more than 0.5.
As for GUUCCGAUGGCGUAAUGGUAACGCGUCUCCCUCCUAAGGAGAAGACUGCGGGCUCGAGUCCCGUACGGAACG [U7A U53C], the yeast fitness is 0.604.
Regarding GUUCCGUCGGCGUAAUGGUAACCCGUCUGCCUCCUAAGGAGAAGUCUGCGGGUUCGAGUCCCGUACGGAACG [U8C G23C C29G A45U], the yeast fitness is no more than 0.5.
